Assay results reported in paper PMC2585982 (Toxicology and applied pharmacology, 2008).

What was measured:
human PXR = details: read-out: EC50, activation of human PXR; ref Yang and Yan, 2007; cited from earlier work
rat PXR = details: read-out: EC50, activation of rat PXR; ref Yang and Yan, 2007; cited from earlier work
P450 3A11 [1] = experiment: Liver microsomal P450 3A activity; format: in vivo, mice; details: mouse, in vivo, po, 100 mg/kg
P450s 1A1/2 = experiment: Liver microsomal P450 1A activity; format: in vivo, mice; details: C57BL/6 mice, 100 mg/kg p.o. 3 days, vs corn oil
GSTμ = experiment: Western blot of liver cytosol, GSTμ protein expression; format: in vivo, mice; details: C57BL/6 mice, 100 mg/kg p.o. 3 days
P450 = experiment: Liver microsomal P450 content after oral dosing of mice; format: in vivo; details: C57BL/6 mice, 100 mg/kg p.o. 3 days, vs corn oil
P450 1A1/1A2 = details: mouse, in vivo, po, 100 mg/kg
NQO = experiment: Liver cytosolic NQO activity; format: in vivo, mice; details: C57BL/6 mice, 100 mg/kg p.o. 3 days, vs corn oil
P450 3A11 [2] = experiment: Western blot of liver microsomes, P450 3A11 protein expression; details: C57BL/6 mice, 100 mg/kg p.o. 3 days
P450 2B10 = experiment: Western blot of liver microsomes, P450 2B10 protein expression; details: C57BL/6 mice, 100 mg/kg p.o. 3 days
P450s 2B9/10 = experiment: Liver microsomal P450 2B activity; format: in vivo, mice; details: C57BL/6 mice, 100 mg/kg p.o. 3 days, vs corn oil
PXR [3] = biological target: T1, PXR (Mus musculus, UniProt O54915); experiment: PXR-DR3 reporter assay; format: cell-based; details: CV-1 cells, full length PXR
T1 sequence (O54915 1-431): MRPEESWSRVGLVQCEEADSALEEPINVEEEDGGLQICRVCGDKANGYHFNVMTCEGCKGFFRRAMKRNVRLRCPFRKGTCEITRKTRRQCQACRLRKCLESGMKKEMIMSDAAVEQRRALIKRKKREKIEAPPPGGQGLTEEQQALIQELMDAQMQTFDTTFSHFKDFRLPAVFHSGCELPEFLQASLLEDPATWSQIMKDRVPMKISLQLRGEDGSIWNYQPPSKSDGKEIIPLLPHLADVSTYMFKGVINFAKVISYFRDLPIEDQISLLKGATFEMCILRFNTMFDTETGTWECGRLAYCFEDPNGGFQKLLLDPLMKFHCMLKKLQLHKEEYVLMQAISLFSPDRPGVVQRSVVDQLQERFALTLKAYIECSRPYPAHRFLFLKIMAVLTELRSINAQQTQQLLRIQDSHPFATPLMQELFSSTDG
T1 sequence (P19793 1-462 partner): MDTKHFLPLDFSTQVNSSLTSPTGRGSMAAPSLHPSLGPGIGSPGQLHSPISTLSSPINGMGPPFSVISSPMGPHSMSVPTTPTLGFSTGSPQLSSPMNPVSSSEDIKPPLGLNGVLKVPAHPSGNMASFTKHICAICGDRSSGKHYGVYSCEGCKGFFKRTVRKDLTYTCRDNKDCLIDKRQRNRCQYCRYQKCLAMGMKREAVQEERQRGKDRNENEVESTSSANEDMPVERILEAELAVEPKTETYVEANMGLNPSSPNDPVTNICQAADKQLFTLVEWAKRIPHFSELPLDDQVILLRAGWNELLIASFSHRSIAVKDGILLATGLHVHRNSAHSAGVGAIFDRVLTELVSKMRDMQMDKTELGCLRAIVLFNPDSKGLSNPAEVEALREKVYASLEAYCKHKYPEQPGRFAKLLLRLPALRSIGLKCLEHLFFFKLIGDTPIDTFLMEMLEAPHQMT

PXR LBD and SRC-1 RID = PXR LBD and SRC-1 RID (Mus musculus, UniProt O54915); experiment: Mammalian two-hybrid assay, Gal-SRC-1 RID + VP-L-PXR in CV-1 cells; format: cell-based; details: isopimpinellin 50 μM; PCN 10 μM; Figure 7A
Sequence of PXR LBD and SRC-1 RID (Q15788 570-780 partner limits assumed, one chain of several): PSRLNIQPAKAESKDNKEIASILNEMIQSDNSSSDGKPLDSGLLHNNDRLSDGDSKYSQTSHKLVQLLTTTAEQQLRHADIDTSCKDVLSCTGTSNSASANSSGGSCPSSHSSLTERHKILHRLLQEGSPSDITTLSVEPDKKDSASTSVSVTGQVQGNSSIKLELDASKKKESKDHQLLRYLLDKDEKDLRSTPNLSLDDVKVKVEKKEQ
Summary of the method: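 Mammalian two-hybrid in CV-1 cells co-transfected with Gal-SRC-1 RID and/or VP-L-PXR, plus MH100-tk-luc reporter and CMX-β-gal. Cells were exposed to compound or solvent control in medium for 18–24 h. Interaction was taken as luciferase activity normalised to β-gal activity; mean ± SD.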

PXR [4] = biological target: T2, PXR (Mus musculus, UniProt O54915); experiment: GAL-PXR reporter assay; format: cell-based; details: CV-1 cells, 18–24 h
T2 sequence (O54915 143-430 limits assumed): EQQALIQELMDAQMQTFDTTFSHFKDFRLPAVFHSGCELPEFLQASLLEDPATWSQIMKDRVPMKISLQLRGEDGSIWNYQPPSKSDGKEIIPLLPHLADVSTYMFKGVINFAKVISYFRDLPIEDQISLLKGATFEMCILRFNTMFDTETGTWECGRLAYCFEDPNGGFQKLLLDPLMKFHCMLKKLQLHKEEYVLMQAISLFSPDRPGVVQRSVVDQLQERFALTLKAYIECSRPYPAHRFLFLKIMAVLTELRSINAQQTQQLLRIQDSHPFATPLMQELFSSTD

GSTa1 mRNA = experiment: Northern blot of liver RNA, GSTa1 mRNA in CAR; format: in vivo, mice; details: isopimpinellin 150 mg/kg p.o. 24 h; TC 3 mg/kg i.p. 6 h
Cyp2b10 mRNA = experiment: Northern blot of liver RNA, Cyp2b10 mRNA in CAR; details: isopimpinellin 150 mg/kg p.o. 24 h, TC 3 mg/kg i.p. 6 h
[5] = biological target: mCAR-LBD fused to the Gal4 DNA binding domain (Mus musculus, UniProt O35627); experiment: CAR transfection assay, Gal4-mCAR LBD fusion reporter in HepG2 cells; format: cell-based, murine; details: HepG2, 4 μM androstanol; 250 nM TC or 0.1–100 μM isopimpinellin, 24 h
Sequence of mCAR-LBD fused to the Gal4 DNA binding domain (O35627 119-358 limits assumed): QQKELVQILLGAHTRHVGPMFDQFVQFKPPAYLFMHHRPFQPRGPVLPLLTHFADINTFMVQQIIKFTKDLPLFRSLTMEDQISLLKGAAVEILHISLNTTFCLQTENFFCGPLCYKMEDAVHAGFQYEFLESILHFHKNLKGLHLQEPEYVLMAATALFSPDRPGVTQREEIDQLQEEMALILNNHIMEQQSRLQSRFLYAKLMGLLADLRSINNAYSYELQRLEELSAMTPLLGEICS

Cyp3a11 mRNA = experiment: Northern blot of liver RNA, Cyp3a11 mRNA in CAR; details: isopimpinellin 150 mg/kg p.o. 24 h, TC 3 mg/kg i.p. 6 h
GSTp mRNA = experiment: Northern blot of liver RNA, GSTp mRNA in CAR; format: in vivo, mice; details: isopimpinellin 150 mg/kg p.o. 24 h; TC 3 mg/kg i.p. 6 h
full-length mCAR = full-length mCAR (Mus musculus, UniProt O35627); experiment: CAR transfection assay, full-length mCAR reporter in HepG2 cells; format: cell-based, murine; details: 4 μM androstanol
Sequence of full-length mCAR (O35627 whole entry): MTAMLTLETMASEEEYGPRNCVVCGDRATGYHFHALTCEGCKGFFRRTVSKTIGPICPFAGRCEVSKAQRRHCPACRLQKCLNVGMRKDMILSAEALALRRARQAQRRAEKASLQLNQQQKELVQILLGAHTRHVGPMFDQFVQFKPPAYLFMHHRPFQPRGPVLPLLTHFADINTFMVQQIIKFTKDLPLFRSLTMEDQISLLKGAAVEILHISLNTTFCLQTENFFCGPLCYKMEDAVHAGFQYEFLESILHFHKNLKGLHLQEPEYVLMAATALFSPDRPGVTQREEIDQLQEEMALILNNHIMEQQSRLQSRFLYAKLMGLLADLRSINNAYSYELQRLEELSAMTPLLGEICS
Summary of the method: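 HepG2 cells in DMEM with 10% FBS were plated at 10^5 per well in charcoal-stripped serum. They were co-transfected with pCMX-mCAR or empty pCMX, a […] (LXRE)3 firefly luciferase reporter and a pRL-tk renilla control. At 70–80% confluence, cells got 4 μM androstanol, 0.1% DMSO or 4 μM […] plus 250 nM reference agonist or 0.1–100 μM test compound. After 24 h, firefly/renilla ratio was read; mean ± SD, ≥3 experiments.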

For COc1c2occc2cc2ccc(=O)oc12 [8-methoxypsoralen], the EC50 (human PXR) is listed as 14 µM and the EC50 (rat PXR) is listed as 14 µM.

With CCC1(c2ccccc2)C(=O)NC(=O)NC1=O [PB, Phenobarbital, reference compound] the “Increase in P450 3A activity (testosterone), liver microsomes” value (P450 3A11 [1]) was 3–4 fold, the “P450 1 activity (ethoxyresorufin), liver microsomes” value (P450s 1A1/2) was “significant increase” and the “Liver cytosolic GSTμ protein expression (western blot densitometry)” value (GSTμ) was “greater effect”. For the same compound, the “P450 content, liver microsomes” value (P450) was “increased”, the “P450 1A1/1A2 protein expression (western blot densitometry)” value (P450 1A1/1A2) was “increased” and the “Increase in NQO activity, liver cytosol” value (NQO) was “not significantly different from the control group”. The “P450 3A11 protein expression (western blot densitometry)” value (P450 3A11 [2]) was “increased”, the “P450 2B10 protein expression (western blot densitometry)” value (P450 2B10) was “increased” and the “Increase in P450 2B activity (pentoxyresorufin), liver microsomes” value (P450s 2B9/10) was “significant increase”.

With CC(=O)[C@H]1[C@H](C#N)C[C@H]2[C@@H]3CC=C4C[C@@H](O)CC[C@]4(C)[C@H]3CC[C@@]21C [PCN, reference compound] the “Max (concentration to reach maximal effect), PXR-DR3” value (PXR [3]) was 100 nM, the “ED50, PXR-DR3 activation” value (PXR [3]; 18–24 h) was 0.02 µM and the “Induced interaction of PXR LBD and SRC-1 RID compared to the control” value (PXR LBD and SRC-1 RID) was “similar”. For the same compound, the “Max (concentration to reach maximal effect), GAL-PXR” value (PXR [4]) was 3,000 nM and the “ED50, GAL-PXR activation” value (PXR [4]; luciferase normalized by β-gal) was 0.063 µM.

In the case of Clc1cnc(Oc2ccc(Oc3ncc(Cl)cc3Cl)cc2)c(Cl)c1 [TC, 1,4-bis[2-(3,5-dichloropyridyloxy)]benzene, reference compound], the “Increase in hepatic GSTa1 mRNA, female CAR(−/−) mice” value (GSTa1 mRNA) is reported as “did not increase”, the “Increase in hepatic GSTa1 mRNA, male CAR(−/−) mice” value (GSTa1 mRNA) is reported as “did not increase” and the “Increase in hepatic GSTa1 mRNA, male and female CAR(+/+) mice” value (GSTa1 mRNA) is reported as 8–10 fold. The “Induction of hepatic Cyp2b10 mRNA, CAR(−/−) mice” value (Cyp2b10 mRNA) was “absent”, the “Induction of hepatic Cyp2b10 mRNA, CAR(+/+) mice” value (Cyp2b10 mRNA; male and female) was ~ 4 fold and the “Effect on the inhibitory effect of androstanol on Gal4 reporter expression (mCAR-LBD)” value [5] was “counteracted”. For the same compound, the “Induction of hepatic Cyp3a11 mRNA, CAR(−/−) mice” value (Cyp3a11 mRNA) was “absent”, the “Induction of hepatic Cyp3a11 mRNA, CAR(+/+) mice” value (Cyp3a11 mRNA; male and female) was ~ 4 fold and the “Increase in hepatic GSTp mRNA, CAR(−/−) mice” value (GSTp mRNA) was “no increase”. For the same compound, the “Increase in hepatic GSTp mRNA, female CAR(+/+) mice” value (GSTp mRNA) was ~ 4 fold.

With C[C@@]12CCC[C@H]1[C@@H]1CC[C@H]3C[C@@H](O)CC[C@]3(C)[C@H]1CC2 [androstanol] the “Constitutive CAR transactivation” value (full-length mCAR) was “blocked”.
